ChEMBL document CHEMBL3792357, “4,6-Diphenylpyridines as Promising Novel Anti-Influenza Agents Targeting the PA-PB1 Protein-Protein Interaction: Structure-Activity Relationships Exploration with the Aid of Molecular Modeling” (J Med Chem, 2016)

What was measured:
[1] = biological target: PA/PB1 (Influenza A virus (A/Puerto Rico/8/1934(H1N1)), UniProt P03431+P03433); experiment: Inhibition of Influenza A virus PR/8/34 6His-tagged PA (239 to 716 residues) interaction with GST-tagged PB1 (1 to 25 residues) expressed in Escherichia coli compound treated in DMEM serum-free medium measured after overnight incubation by ELISA
In short: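 Same coated 6His-PA(239–716)/GST-PB1(1–25) ELISA (400 ng PA, 200 ng PB1 peptide; overnight room temperature; HRP anti-GST/TMB, OD 450), but GST-PB1 and compounds or DMSO are dissolved in serum-free DMEM instead of PBS. DMSO = 100% interaction; PB1(1–15)-Tat as positive control. IC50 from mean ± SD, ≥2 experiments in duplicate.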

[2] = Cytotoxicity against MDCK cells assessed as decrease in cell viability after 48 hrs by MTT assay; format: cell-based, Canis lupus familiaris; conditions: dog
In short: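 MDCK cells at 5x10³/well exposed to 2-fold serial dilutions from 250 µM for 48 h. MTT (5 mg/mL) for 4 h at 37 °C, solubilisation 3 h, A620. DMSO wells = 100% viable; CC50 = concentration giving 50% viability loss. Mean ± SD, ≥3 independent experiments in duplicate.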

[3] = biological target: PA/PB1 (Influenza A virus (A/Puerto Rico/8/1934(H1N1)), UniProt P03431+P03433); experiment: Inhibition of Influenza A virus PR/8/34 6His-tagged PA (239 to 716 residues) interaction with GST-tagged PB1 (1 to 25 residues) expressed in Escherichia coli compound treated in PBS buffer measured after overnight incubation by ELISA
In short: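 Plates coated with 400 ng E. coli-expressed 6His-PA(239–716) for 3 h at 37 °C, then blocked with 2% BSA/PBS for 1 h. Then 200 ng GST-PB1(1–25) (GST as control) with compound or DMSO in PBS, overnight at room temperature. Detection with HRP anti-GST mAb and TMB, OD 450 nm. DMSO = 100% interaction; PB1(1–15)-Tat as reference. Mean ± SD, ≥3 experiments in duplicate.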

Influenza A virus = experiment: Antiviral activity against Influenza A virus PR/8/34 infected in MDCK cells assessed as inhibition of plaque formation treated for 1 hr measured after 2 days by toluidine blue staining-based assay; format: functional, organism-based; conditions: A/Puerto Rico/8/1934(H1N1)
In short: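 MDCK confluent monolayers infected with PR8 (H1N1) at 40 PFU/well in DMEM with 1 µg/ml TPCK-trypsin, 0.14% BSA and compound, 1 h at 37 °C. Overlay of the same medium plus 1.2% Avicel and compound. After 2 days, fixed in 4% formaldehyde, stained with 0.1% toluidine blue and plaques counted. EC50 = 50% plaque inhibition. Ribavirin and oseltamivir as references. Mean ± SD, ≥3 independent experiments in duplicate.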

[4] = Cytotoxicity against HEK293T cells assessed as decrease in cell viability after 24 hrs by MTT assay; format: cell-based, HEK-293T; conditions: human
In short: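 HEK 293T cells at 2x10⁴/well exposed to 2-fold serial dilutions from 250 µM for 24 h. MTT (5 mg/mL) for 4 h at 37 °C, solubilisation 3 h, absorbance at 620 nm. DMSO wells set as 100% viability; CC50 = 50% viability decrease. Mean ± SD, ≥3 independent experiments in duplicate.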

[5] = Selectivity index, ratio of CC50 for MDCK cells to EC50 for Influenza A virus PR/8/34 infected in MDCK cells; format: toxicity, cell-based; conditions: dog, read-out: Ratio CC50/EC50
[6] = Ratio of IC50 for Influenza A virus PR/8/34 6His-tagged PA (239 to 716 residues) interaction with GST-tagged PB1 (1 to 25 residues) to EC50 for Influenza A virus PR/8/34 infected in MDCK cells
[7] = Inhibition of Influenza A virus RdRp transfected in HEK293T cells at 24 hrs by dual luciferase reporter gene-based minireplicon assay; format: cell-based; conditions: HEK-293T
In short: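 HEK 293T seeded at 2x10⁵/well; 24 h later calcium-phosphate transfected with PB1, PB2, PA and NP plasmids (100 ng/well each), pPolI-Flu-ffLuc (50 ng/well) and pRL-SV40 normaliser (50 ng/well) with compound or DMSO. Medium with compound replaced at 4 h; firefly/Renilla luciferase read at 24 h. Ribavirin reference. Mean ± SD, ≥2 experiments in duplicate.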

Compound | IC50 [1] | CC50 at 48 h [2] | IC50 [3] | EC50 (Influenza A virus) | CC50 at 24 h [4] | selectivity ratio [5] | Ratio IC50/EC50 [6] | EC50 [7]
CSCC[C@H](N)C(=O)N[C@@H](CC(=O)O)C(=O)N[C@H](C(=O)N[C@@H](CC(N)=O)C(=O)N1CCC[C@H]1C(=O)N[C@H](C(=O)N[C@@H](CC(C)C)C(=O)N[C@@H](CC(C)C)C(=O)N[C@@H](Cc1ccccc1)C(=O)N[C@@H](CC(C)C)C(=O)N[C@@H](CCCCN)C(=O)N[C@H](C(=O)N1CCC[C@H]1C(=O)N[C@@H](C)C(=O)N[C@@H](CCC(N)=O)C(=O)O)C(C)C)[C@@H](C)O)C(C)C | 31.7 µM | > 250 µM | 35.9 µM | 49.7 µM | > 250 µM | > 5 | – | –
Cc1cccc(NC(=O)CSc2nc(-c3ccccc3)cc(-c3ccccc3)c2C#N)c1 | 35.2 µM | > 250 µM | 175 µM | 9.2 µM | > 250 µM | > 27.2 | 19 | 86.6 µM
Cc1cccc(NC(=O)CSc2nccc(-c3ccccc3)c2C#N)c1 | – | 41.5 µM | > 200 µM | > 10 µM | 180 µM | – | – | –
Cc1cccc(NC(=O)CSc2nc(-c3ccccc3)ccc2C#N)c1 | – | 7.1 µM | > 200 µM | > 10 µM | 32 µM | – | – | –
Cc1cccc(NC(=O)CSc2nc(-c3ccc(C(F)(F)F)cc3)cc(-c3ccc(C(F)(F)F)cc3)n2)c1 | 64.5 µM | > 250 µM | > 200 µM | 26.5 µM | > 250 µM | > 9.4 | – | 22 µM
Cc1cccc(NC(=O)CCCSc2nc(-c3ccccc3)cc(-c3ccccc3)c2C#N)c1 | 145 µM | 41.5 µM | 140 µM | 8.2 µM | 95.6 µM | 5.1 | – | –
CSc1nc(-c2ccccc2)cc(-c2ccccc2)c1C#N | – | 125 µM | 195 µM | > 50 µM | 144 µM | – | – | –
Cc1cccc(NC(=O)COc2nc(-c3ccccc3)cc(-c3ccccc3)c2C#N)c1 | – | > 250 µM | > 200 µM | 93.9 µM | > 250 µM | > 2.7 | – | –
N#Cc1cnc(-c2ccccc2)cc1-c1ccccc1 | – | 105 µM | 116 µM | 45.1 µM | > 250 µM | 2.3 | – | –
Cc1cccc(NC(=O)CCc2nc(-c3ccccc3)cc(-c3ccccc3)c2C#N)c1 | – | > 250 µM | > 200 µM | > 100 µM | 140 µM | – | – | –
Cc1cccc(NC(=O)CCSc2nc(-c3ccccc3)cc(-c3ccccc3)c2C#N)c1 | – | 13.9 µM | 122 µM | > 10 µM | 150 µM | – | – | –
Cc1cccc(NC(=O)CSc2cc(-c3ccccc3)cc(-c3ccccc3)n2)c1 | 40.5 µM | 150 µM | 52.6 µM | 7.3 µM | > 250 µM | 20.5 | – | 30.8 µM
N#Cc1c(-c2ccccc2)cc(-c2ccccc2)nc1SCC(=O)N1CCOCC1 | – | > 250 µM | 177 µM | 100 µM | 184 µM | > 2.5 | – | –
Cc1cccc(NC(=O)CSc2nc(-c3ccccc3)cc(-c3ccccc3)n2)c1 | 113 µM | 10.1 µM | 165 µM | 3.5 µM | 22.3 µM | 2.9 | 47 | –
Cc1cccc(NC(=O)CNc2nc(-c3ccccc3)cc(-c3ccccc3)c2C#N)c1 | > 200 µM | > 250 µM | > 200 µM | 28.6 µM | > 250 µM | > 8.7 | – | 46.3 µM
Cc1cccc(NC(=O)/C=C/c2nc(-c3ccccc3)cc(-c3ccccc3)c2C#N)c1 | – | > 250 µM | 190 µM | 70.7 µM | > 250 µM | > 3.5 | – | –
CCOC(=O)C1=C[C@@H](OC(CC)CC)[C@H](NC(C)=O)[C@@H](N)C1 [OSELTAMIVIR] | – | > 250 µM | – | 0.015 µM | > 250 µM | > 16000 | – | –
NC(=O)c1ncn([C@@H]2O[C@H](CO)[C@@H](O)[C@H]2O)n1 [RIBAVIRIN] | – | > 250 µM | – | 12.8 µM | > 250 µM | > 19.5 | – | 23.8 µM
